PfHsp90 set2: reduces growth (ATP signal) of yeast expressing P. falciparum Hsp90; S. cerevisiae expressing PfHsp90, BacTiter-Glo ATP, 48 h; yeast lacking PDR1 and PDR3 efflux regulators; inhibition, % at 9.4 µM; hit rate 0.32% among 310,000; AID 504621;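 active = every replicate shows inhibition above about 80%, whatever the replicate mean, limit read from the data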
CSC inhib: cancer stem cell inhibition; cancer stem cell-like cells viability, luminescence; inhibition, % at 7.5 µM; hit rate 1.1% among 300,000; in the data active = inhibition above about 75%; tested in HMLE shEcad cells
FN deposition inh: fibronectin deposition inhibition; inhibition, % at 12.6 µM; AID 743247; AH1F fibroblasts, Alexa488-fibronectin deposition fluorescence, overnight; hit rate 0.086% among 350,000;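 active = mean inhibition across replicates of 30% or more, regardless of how many single replicates reach that level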
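Material: AH1F fibroblasts assembling fluorescent fibronectin matrix; amount: 10000 AH1F cells/well; medium: DMEM, 2% serum; reagent: Alexa488-fibronectin, 24 nM final in well; dosing: single compound dose, delivered by pin transfer; incubation: 1 h adhesion, overnight exposure; detection: fluorescence after three HBSS washes, excitation 485 nm, emission 525 nm; measure: fibronectin deposition inhibition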
PglD DTNB: PglD (C. jejuni) enzyme inhibition; purified PglD enzyme, DTNB colorimetric CoA detection; inhibition, % at 12.5 µM; AID 602405; hit rate 0.098% among 360,000; in the data active = inhibition above about 16%, passing the limit was not always enough
SKKanGAS inh: blocks kanamycin growth of S. pyogenes SKKanGAS strain | inhibition, % at 7.5 µM | hit rate 1.3% among 300,000 | BacTiter-Glo, 6 h | AID 1662;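 active = mean replicate score, as percent of positive control median, at least 50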;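 also: strain carries kanamycin resistance gene driven by streptokinase promoter and grows in 40 µg/ml kanamycin; loss of luminescence reflects streptokinase promoter inhibition or plain growth inhibition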
Rtt109 HAT inh: blocks Candida albicans Rtt109/Vps75 acetyltransferase activity; Q5AAJ8; purified Rtt109/Vps75, ThioGlo CoA-SH fluorescence, 4 h; inhibition, % at 34.9 µM; hit rate 0.16% among 330,000; AID 540336;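 active = inhibition of at least 50% in every replicate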
Target sequence (Q5AAJ8 whole entry, looked up): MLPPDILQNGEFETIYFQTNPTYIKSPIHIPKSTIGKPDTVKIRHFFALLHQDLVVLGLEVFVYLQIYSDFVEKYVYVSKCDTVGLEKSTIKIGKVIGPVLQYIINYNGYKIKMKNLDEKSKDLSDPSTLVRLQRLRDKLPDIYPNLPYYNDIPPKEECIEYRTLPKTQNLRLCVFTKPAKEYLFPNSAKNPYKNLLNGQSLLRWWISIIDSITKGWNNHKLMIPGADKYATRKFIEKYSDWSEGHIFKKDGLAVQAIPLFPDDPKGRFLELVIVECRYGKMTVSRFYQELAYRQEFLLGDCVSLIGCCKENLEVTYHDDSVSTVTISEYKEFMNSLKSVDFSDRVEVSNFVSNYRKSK
Numbers stand for hits; i = inactive; ? = inconclusive; nt = no result given. A selection: hits, their analogues and other compounds. The true share with any hit is near 1.7%.

SMILES | PfHsp90 set2 | CSC inhib | FN deposition inh | PglD DTNB | SKKanGAS inh | Rtt109 HAT inh
O=C(C[C@H]1CC[C@@H]2[C@H](COC[C@@H](O)CN2C(=O)c2ccccc2F)O1)NCc1ccc(-c2ccccc2)cc1 | nt | nt | i | i | nt | nt
O=C1c2ccccc2COc2ccc(O)cc21 | i | i | i | i | i | i
C#CCOCCOCCOCCNc1nc(N2CCN(C(=O)[C@H](CCCN=C(N)N)n3cc(C(N)[C@@H](C)CC)nn3)CC2)nc(N2CCN(C(=O)[C@H](CCC(=O)O)n3cc([C@@H](N)CCCCN)nn3)CC2)n1 (some centres undefined) | i | i | i | i | nt | i
COc1cccc(C2C3=C(N=c4s/c(=C\c5cccc(O)c5)c(=O)n42)c2ccccc2CC3)c1OC (centres undefined) | i | 91 | i | i | ? | i
CC(C)c1nnc(NC(=O)Cc2cccs2)s1 | i | i | i | i | i | i
O=C(Nc1nnc(-c2cccnc2)o1)c1cccc(Cl)c1 | i | i | i | nt | 78.7 | i
CSc1ccccc1C(=O)C1CCCN(C(=O)c2cncs2)C1 (centres undefined) | i | i | i | i | i | i
CCOc1ccc(/C=C2\C(=O)c3ccccc3OC2c2ccccc2)cc1 (centres undefined) | i | i | nt | i | i | i
C=C(C)[C@@H]1CC[C@]2(C(=O)O)CC[C@]3(C)C(CCC4[C@@]5(C)CC[C@H](O)C(C)(C)C5CC[C@]43C)C12 (some centres undefined) | i | 94 | nt | i | i | i
COc1ccccc1Nc1nc(N)nc(CN2CCN(c3ccccc3F)CC2)n1 | i | i | i | nt | 62.4 | i
CCOc1cc(S(=O)(=O)NC2CCCCCC2)ccc1F | 108 | nt | nt | i | i | i
COc1ccccc1CNc1nc(NCc2cnc(C)cn2)c2sccc2n1 | nt | nt | 35 | i | nt | nt
O=C(O)COc1ccccc1/C=N/NC(=O)c1cc(-c2ccc(Cl)cc2)nc2ccccc12 | i | i | i | i | i | i
O=[N+]([O-])c1ccc(O)c(/C=N/Nc2ccc(Cl)nn2)c1 | i | 107 | nt | i | 102 | i
CO[C@@H]1CN(C)C(=O)c2ccc(NS(=O)(=O)c3ccc(-c4ccccc4)cc3)cc2OC[C@@H](C)NC[C@@H]1C | nt | nt | i | nt | nt | nt
OC(c1cc(-c2ccc(C(F)(F)F)cc2)nc(C(F)(F)F)c1)C1CCCCN1 (centres undefined) | i | 104 | i | i | i | i
COCC#Cc1cnc2c(c1)C(=O)N([C@H](C)CO)C[C@H](C)[C@H](CN(C)Cc1ccc(F)cc1)O2 | nt | nt | i | i | nt | nt
CO[C@@H]1CN(C)C(=O)c2cc(NS(=O)(=O)Cc3ccccc3)ccc2OC[C@@H](C)N(Cc2cccnc2)C[C@H]1C | nt | nt | i | i | nt | nt
C[C@@H]1CN([C@H](C)CO)C(=O)c2cccc(NC(=O)Nc3ccc(F)cc3)c2O[C@@H]1CN(C)C | nt | nt | i | i | nt | nt
CC(C)(C)C(=O)NC(=S)NNC(=O)C(c1ccccc1)c1ccccc1 | i | i | nt | i | i | i
C/C(=N\Nc1cc(N2CCCCC2)nc(C)n1)c1ccc(Br)cc1 | i | 105.0 | i | i | 81.7 | i
CC(=O)NC(c1ccc(C(C)C)cc1)c1ccc2cccnc2c1O (centres undefined) | 107.9 | 109.1 | i | i | i | i
COc1ccc(NC(=O)N2CCCC(c3nc(-c4ccc(OC)cc4)no3)C2)cc1 (centres undefined) | i | i | i | i | i | i
CC(=O)c1ccc(NC(=S)Nc2ccc(Br)c(Cl)c2)cc1 | i | nt | nt | nt | 94.6 | i
C=C(CC[C@@H](O)C(C)(C)O)[C@H]1CC[C@]2(C)[C@@H]1CCC1[C@@]3(C)CCC(=O)C(C)(C)C3CC[C@]12C (some centres undefined) | i | 109 | i | i | nt | i
SMILES | PfHsp90 set2 | CSC inhib | FN deposition inh | PglD DTNB | SKKanGAS inh | Rtt109 HAT inh
Cc1nc(CC(C)C)cc(C(=O)N2CCCC(CNS(=O)(=O)c3cccs3)C2)n1 (centres undefined) | i | i | i | nt | i | 60.5
O=C(Nc1nnc(-c2cc(Cl)ccc2Cl)o1)c1ccco1 | i | i | i | i | 73.7 | i
CNC[C@@H]1Oc2ccc(NS(=O)(=O)c3cn(C)cn3)cc2C(=O)N([C@H](C)CO)C[C@H]1C | nt | nt | nt | i | nt | nt
Cc1ccc(S(=O)(=O)Nc2cccc3cccnc23)cc1 | i | 78 | nt | i | ? | i
CCn1c2ccccc2c2cc(NC(=O)c3ccc(C)c([N+](=O)[O-])c3)ccc21 | i | i | i | nt | i | i
C[C@H](CO)N1C[C@H](C)[C@@H](CN(C)C(=O)NC2CCCCC2)Oc2c(NC(=O)c3cnccn3)cccc2C1=O | nt | nt | i | i | nt | nt
COc1cccc(NCc2cc(=O)oc3cc(C)c(O)cc23)c1 | i | i | i | i | 99 | nt

Bioassay records (PubChem)
